Reference: ChEMBL document CHEMBL4373631, “Design, synthesis and evaluation of PD176252 analogues for ameliorating cisplatin-induced nephrotoxicity” (Medchemcomm, 2019)
Calls of active or inactive are those of the source. The calls are words filed in the database; no cut-off is given here.

Experiments:
[1] = tested on: HK-2; experiment: Antiinflammatory activity in human HK2 cells assessed as suppression of cisplatin-induced IL-6 […] level at 4 uM by ELISA; type: functional, cell-based
Summary of the method: (§1)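 HK2 cells starved overnight in DMEM/F12 with 0.5% FBS, pretreated with compound 6 h, then cisplatin 20 μM added. After 24 h, cytokine protein in the culture medium was measured with human TNF-α, IL-6 or MCP-1 ELISA kits per manufacturer's instructions. Three to four independent experiments.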

[2] = tested on: HK-2; experiment: Protection against cisplatin-induced cell death in human HK2 cells assessed as increase in survival rate preincubated for 6 hrs followed by cisplatin addition measured after 24 hrs by MTT assay; type: functional, cell-based
[3] = tested on: HK-2; experiment: Antiinflammatory activity in human HK2 cells assessed as suppression of cisplatin-induced MCP-1 mRNA level at 4 uM by SYBR-green based RT-PCR analysis; type: functional, cell-based
Summary of the method: (§2)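 Overnight starvation of HK2 cells in DMEM/F12 with 0.5% FBS, then 6 h compound pretreatment before cisplatin 20 μM. Cells harvested after 24 h. Total RNA extracted with an RNeasy kit, and MCP-1, TNF-α or IL-6 mRNA quantified by real-time PCR. Three to four independent experiments.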

[4] = tested on: HK-2; experiment: Antiinflammatory activity in human HK2 cells assessed as suppression of cisplatin-induced TNF-alpha […] level at 4 uM by ELISA; type: functional, cell-based; summary of the method: as §1
[5] = tested on: HK-2; experiment: Antiinflammatory activity in human HK2 cells assessed as suppression of cisplatin-induced TNF-alpha mRNA level at 4 uM by SYBR-green based RT-PCR analysis; type: functional, cell-based; summary of the method: as §2
[6] = target: Transcription factor p65 (Homo sapiens) (UniProt Q04206); experiment: Inhibition of cisplatin-induced NF-kappaB p65 phosphorylation in human HK2 cells at 4 uM by Western blot analysis; type: cell-based
Summary of the method: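 HK2 cells starved overnight in DMEM/F12 with 0.5% FBS, pretreated 6 h with compound, then given cisplatin 20 μM for 24 h. Lysates made in ice-cold RIPA buffer and protein measured by BCA. Run on 10% SDS-PAGE, transferred to nitrocellulose, primary antibodies 18 h at 4°C, IRDye 800 secondary 1.5 h at room temperature.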

[7] = tested on: HK-2; experiment: Antiinflammatory activity in human HK2 cells assessed as suppression of cisplatin-induced MCP-1 […] level at 4 uM by ELISA; type: functional, cell-based; summary of the method: as §1
[8] = tested on: HK-2; experiment: Protection against cisplatin-induced cell death in human HK2 cells assessed as increase in survival rate at 4 uM preincubated for 6 hrs followed by cisplatin addition measured after 24 hrs by MTT assay relative to control; type: functional; details: read-out: Survival
Summary of the method: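 HK2 cells starved overnight in DMEM/F12 with 0.5% FBS, pretreated with compound for 6 h, then exposed to cisplatin (20 μM) for 24 h. Compounds from 5 mM DMSO stocks. Viability by MTT: 0.5 mg/mL final, 4 h at 37°C, formazan dissolved in DMSO, absorbance at 492 nm. Three to four independent experiments.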

[9] = tested on: HK-2; experiment: Cytotoxicity against human HK2 cells assessed as reduction in cell viability at 1 to 256 uM after 24 hrs by MTT assay; type: cell-based; details: hk-2, 24 h
Summary of the method: (§3)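 MTT cytotoxicity read-out on HK2 cells. Medium was changed, MTT in PBS added to a final 0.5 mg/mL, and plates incubated 4 h at 37°C. Medium was then removed, formazan dissolved in DMSO, and absorbance read at 492 nm.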

[10] = tested on: HK-2; experiment: Antiinflammatory activity in human HK2 cells assessed as suppression of cisplatin-induced IL-6 mRNA level at 4 uM by SYBR-green based RT-PCR analysis; type: functional, cell-based; summary of the method: as §2
[11] = tested on: HK-2; experiment: Cytotoxicity against human HK2 cells assessed as reduction in cell viability after 24 hrs by MTT assay; type: cell-based; details: hk-2, 24 h; summary of the method: as §3

Sequence of Transcription factor p65 (Homo sapiens) (Q04206 whole entry): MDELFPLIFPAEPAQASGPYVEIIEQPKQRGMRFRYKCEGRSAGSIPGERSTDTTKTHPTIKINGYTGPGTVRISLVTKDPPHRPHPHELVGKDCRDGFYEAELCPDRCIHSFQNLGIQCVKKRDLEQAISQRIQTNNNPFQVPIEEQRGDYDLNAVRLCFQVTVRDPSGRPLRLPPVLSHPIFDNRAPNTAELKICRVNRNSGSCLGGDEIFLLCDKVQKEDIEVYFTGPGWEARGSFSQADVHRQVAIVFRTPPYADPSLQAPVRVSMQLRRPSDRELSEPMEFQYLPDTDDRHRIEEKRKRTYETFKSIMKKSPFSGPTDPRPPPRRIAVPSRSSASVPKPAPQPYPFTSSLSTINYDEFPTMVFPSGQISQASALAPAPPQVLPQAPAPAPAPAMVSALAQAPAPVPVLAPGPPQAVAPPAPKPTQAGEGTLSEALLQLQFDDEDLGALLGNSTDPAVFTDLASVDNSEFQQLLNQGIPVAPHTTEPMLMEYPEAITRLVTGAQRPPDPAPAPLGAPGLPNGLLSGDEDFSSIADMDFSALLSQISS

Structure (SMILES): Cc1ccc(CC(=O)N[C@@H](Cc2ccccc2)C(=O)NCCn2ccnc2)cc1
- Activity [1]: Active
- Activity [2]: Dose-dependent effect
- Activity [3]: Active
- Activity [4]: Active
- Activity [5]: Active
- inhibition [6]: Active
- Activity [7]: Active
- viability at 4 µM [8]: > 40%
- Activity [9]: Non-Toxic
- Activity [10]: Active

Structure (SMILES): O=C(Cc1ccc(F)cc1)N[C@@H](Cc1ccc(O)cc1)C(=O)NCCN1CCOCC1
- Activity [2]: Dose-dependent effect
- Activity [3]: Active
- Activity [5]: Active
- viability at 4 µM [8]: > 30%
- Activity [9]: Non-Toxic
- Activity [10]: Active

Structure (SMILES): COc1ccc(C2(CNC(=O)[C@](C)(Cc3c[nH]c4ccccc34)NC(=O)Nc3ccc([N+](=O)[O-])cc3)CCCCC2)nc1
- Activity [1]: Active
- Activity [3]: Active
- Activity [4]: Active
- Activity [5]: Active
- inhibition [6]: Active
- Activity [11]: Toxic
- Activity [7]: Active
- Activity [10]: Active
